This note sets out measurements from ChEMBL document CHEMBL4265984, “Improved potency and reduced toxicity of the antifungal peptoid AEC5 through submonomer modification” (Bioorg Med Chem Lett, 2018).

In one data set the test system is Cryptococcus neoformans. The data set is described as follows: Antifungal activity against Cryptococcus neoformans H99S serotype A after 72 hrs by presto blue dye based CLSI method. It is filed as functional, Cryptococcus neoformans var. grubii H99S.
The nature of data set [1]: Cytotoxicity against human HepG2 cells after 72 hrs by MTT assay. It is filed as cell-based. The note with it: read-out: TD50. In general terms: Tetrazolium dyes change colour on reduction, which living cells bring about.
Data set [2] in a line: Selectivity index, ratio of TD50 for human HepG2 cells to MIC>90 for Cryptococcus neoformans H99S serotype A. It is filed as toxicity. Conditions: read-out: Selectivity Index.
The test system of the next data set is Erythrocyte. The data set is described as follows: Hemolytic activity in human RBC after 1 hr. It is filed as ADME, cell-based. The gist of the method: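 Hemolysis of human red blood cells is reported as HC10, the concentration giving 10% hemolysis, in µg/mL.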
Data set [3] can be described thus: Cytotoxicity against mouse NIH/3T3 cells after 72 hrs by MTT assay. It is filed as cell-based, NIH3T3. Conditions: read-out: TD50.
The nature of data set [4]: Hemolytic activity in human RBC at 100 ug/ml after 1 hr relative to control. It is filed as ADME, cell-based, Erythrocyte. Conditions: red blood cells (erythrocytes), read-out: Activity.
The nature of data set [5]: Selectivity index, ratio of HC10 for human RBC to MIC>90 for Cryptococcus neoformans H99S serotype A. It is filed as toxicity. Conditions: red blood cells, read-out: Selectivity Index.
Data set [6] in a line: Selectivity index, ratio of TD50 for mouse NIH/3T3 cells to MIC>90 for Cryptococcus neoformans H99S serotype A. It is filed as toxicity. The note with it: read-out: Selectivity Index.

Converted amounts (≈) assume the structure as drawn. Some results are limits rather than exact numbers.

One may read the MIC90 as the lowest concentration that inhibits either 90% of growth or 90% of the strains tested, depending on the study. A lower MIC90 goes with greater potency. `CCCCCCCCCCCCCNCC(=O)N(CCCCO)CC(=O)N(CC(N)=O)Cc1cccs1`: the MIC90 in the data set with Cryptococcus neoformans is 12.5 µg/mL (≈ 23.2 µM). Moreover, the CC50 at 72 h in data set [1] was found to be 31 µg/mL (≈ 57.5 µM). Besides, in data set [2], the selectivity ratio was 3.
In the data set on Cryptococcus neoformans, `CCCCCCCCCCCCCNCC(=O)N(CCCCN)CC(=O)N(CCc1c[nH]c2ccccc12)CC(N)=O` yielded an MIC90 of 3.13 µg/mL (≈ 5.35 µM). In addition, in data set [1], the CC50 at 72 h was 42.7 µg/mL (≈ 73 µM). In addition, the selectivity ratio in data set [2] was 14.
As for `CC(C)=CCC/C(C)=C/CC/C(C)=C/CNCC(=O)N(CCCCN)CC(=O)N(CC(N)=O)Cc1cccs1`, the MIC90 with Cryptococcus neoformans came out at 400 µg/mL (≈ 715 µM).
Regarding `CCCCCCCCCCCCCCCCNCC(=O)N(CCCCN)CC(=O)N(CC(N)=O)Cc1ccco1`, the MIC90 against Cryptococcus neoformans came out at 3.13 µg/mL (≈ 5.55 µM). Also, in data set [1], the CC50 at 72 h amounted to 40.4 µg/mL (≈ 71.7 µM). For the same molecule, in data set [2], the selectivity ratio turned out to be 13.
`CCCCCCCCCCCCCNCC(=O)N(CCCNC(=N)N)CC(=O)N(CC(N)=O)Cc1cccs1` yielded an MIC90 in the data set with Cryptococcus neoformans of 12.5 µg/mL (≈ 22.1 µM). The CC50 at 72 h in data set [1] came out at 40.8 µg/mL (≈ 72.1 µM). Also, the selectivity ratio in data set [2] stood at 3.
In the data set with Cryptococcus neoformans, `CCCCCCCCCCCCCNCC(=O)N(CCCC[N+](C)(C)C)CC(=O)N(CC(N)=O)Cc1cccs1` yielded an MIC90 of 3.13 µg/mL. For the same molecule, the HC10 in the data set with Erythrocyte came to 42.6 µg/mL. Moreover, the CC50 at 72 h came to 91.2 µg/mL in data set [1] and 115 µg/mL in data set [3]. Further, the hemolysis at 1 h, 100 ug/ml in data set [4] is 46%.
As to `CCCCCCCCCCCCCNCC(=O)N(CCCCN)CC(=O)N(CCCn1ccnc1)CC(N)=O`, the MIC90 against Cryptococcus neoformans worked out at 50 µg/mL (≈ 90.9 µM). The CC50 at 72 h in data set [1] stood at 228 µg/mL (≈ 415 µM). In data set [2], the selectivity ratio was 5.
In the case of `CCCCCCCCCCCCCNCC(=O)N(CCCCN)CC(=O)N(CC(N)=O)Cc1ccco1`, the MIC90 in the data set with Cryptococcus neoformans came out at 6.3 µg/mL (≈ 12.1 µM). Further, the HC10 with Erythrocyte is 56.6 µg/mL. Moreover, the CC50 at 72 h came out at 56.2 µg/mL (≈ 108 µM) in data set [1] and 48.6 µg/mL (≈ 93.1 µM) in data set [3]. The selectivity ratio in data set [5] is 9; in data set [2], 9; in data set [6], 8. Also, in data set [4], the hemolysis at 1 h, 100 ug/ml amounted to 30.4%.
Molecule `CC(C)=CCC/C(C)=C/CC/C(C)=C/CNCC(=O)N(CCCCN)CC(=O)N(CC(N)=O)Cc1ccco1` returned an MIC90 in the data set with Cryptococcus neoformans of 100 µg/mL (≈ 184 µM). Also, the CC50 at 72 h in data set [1] amounted to 800 µg/mL (≈ 1470 µM). Besides, the selectivity ratio in data set [2] was 8.
In the data set with Cryptococcus neoformans, `CNCC(=O)N(CCCCN)CC(=O)N(CC(N)=O)Cc1ccco1` had an MIC90 greater than 400 µg/mL. Further, in data set [1], the CC50 at 72 h was greater than 800 µg/mL.
Molecule `CCCCCCCCCCCCCNCC(=O)N(CCCCN)CC(=O)N(CC(N)=O)CC1CCCO1` (centres undefined) gave an MIC90 against Cryptococcus neoformans of 12.5 µg/mL (≈ 23.8 µM). Besides, the CC50 at 72 h in data set [1] came to 170 µg/mL (≈ 324 µM). The selectivity ratio in data set [2] was 14.
In the data set with Cryptococcus neoformans, `CCCCCCCCCCCCCNCC(=O)N(CCCCN)CC(=O)N(CC(N)=O)Cc1ccncc1` came in with an MIC90 of 25 µg/mL (≈ 46.9 µM). Moreover, the CC50 at 72 h in data set [1] was determined as 104 µg/mL (≈ 195 µM). Also, in data set [2], the selectivity ratio came to 4.
`CCCCCCCCCCCCCNCC(=O)N(CCCCCCN)CC(=O)N(CC(N)=O)Cc1cccs1` had an MIC90 in the data set on Cryptococcus neoformans of 3.13 µg/mL (≈ 5.53 µM). In data set [1], the CC50 at 72 h amounted to 56.2 µg/mL (≈ 99.3 µM). In addition, the selectivity ratio in data set [2] worked out at 18.
In the data set with Cryptococcus neoformans, `CCCCCCCCCCCCCNCC(=O)N(CCCCN)CC(=O)N(C)CC(N)=O` showed an MIC90 of 50 µg/mL (≈ 110 µM). Further, the CC50 at 72 h in data set [1] is 54.3 µg/mL (≈ 119 µM). Also, in data set [2], the selectivity ratio was 1.
For `CCCCCCCCCCCCCNCC(=O)N(C)CC(=O)N(CC(N)=O)Cc1ccco1` the same measures were 12.5 µg/mL (≈ 26.9 µM), 21.1 µg/mL (≈ 45.4 µM) and 2.
For `CCCCCCCCCCCCCNCC(=O)N(CCCCN)CC(=O)N(CC(N)=O)Cc1ncc[nH]1`, the MIC90 against Cryptococcus neoformans was determined as 25 µg/mL (≈ 47.9 µM). In addition, the CC50 at 72 h in data set [1] was 147 µg/mL (≈ 282 µM). Also, the selectivity ratio in data set [2] came out at 6.
For the molecule `CCCCCCCCNCC(=O)N(CCCCN)CC(=O)N(CC(N)=O)Cc1ccco1`, the MIC90 with Cryptococcus neoformans was greater than 800 µg/mL.
`CCCCCCCCCCNCC(=O)N(CCCCN)CC(=O)N(CC(N)=O)Cc1ccco1` returned an MIC90 with Cryptococcus neoformans of 400 µg/mL (≈ 834 µM).
With `CCCCCCCCCCCCCNCC(=O)N(CCCCN)CC(=O)N(CC(N)=O)Cc1ccccc1`, in the data set on Cryptococcus neoformans, the MIC90 amounted to 3.13 µg/mL (≈ 5.89 µM). Further, the CC50 at 72 h in data set [1] was found to be 52.2 µg/mL (≈ 98.2 µM). The selectivity ratio in data set [2] turned out to be 17.
In the data set with Cryptococcus neoformans, `CC(C)=CCC/C(C)=C/CNCC(=O)N(CCCCN)CC(=O)N(CC(N)=O)Cc1ccco1` yielded an MIC90 of 400 µg/mL (≈ 841 µM).
`CC(C)=CCC/C(C)=C/CC/C(C)=C/CNCC(=O)N(CCCCN)CC(=O)N(CCc1c[nH]c2ccccc12)CC(N)=O` came in with an MIC90 with Cryptococcus neoformans of 100 µg/mL (≈ 165 µM).
`CCCCCCCCCCCCCNCC(=O)N(CCCCN)CC(=O)N(CC(N)=O)Cc1cccs1` yielded an MIC90 in the data set with Cryptococcus neoformans of 3.13 µg/mL (≈ 5.82 µM). In the data set with Erythrocyte, this molecule returned an HC10 of 37.2 µg/mL. Moreover, the CC50 at 72 h was determined as 79.3 µg/mL (≈ 147 µM) in data set [1] and 65.9 µg/mL (≈ 123 µM) in data set [3]. The selectivity ratio in data set [5] stood at 12; in data set [2], 25; in data set [6] it was 21. Also, the hemolysis at 1 h, 100 ug/ml in data set [4] was found to be 48.6%.
In the data set with Cryptococcus neoformans, `CCCCCCCCCCCCCNCC(=O)N(CCN)CC(=O)N(CC(N)=O)Cc1cccs1` showed an MIC90 of 6.25 µg/mL (≈ 12.3 µM). The CC50 at 72 h in data set [1] worked out at 40.5 µg/mL (≈ 79.4 µM). In addition, the selectivity ratio in data set [2] was 6.
`CC(C)=CCC/C(C)=C/CC/C(C)=C/CNCC(=O)N(CCCCN)CC(=O)N(CCCn1ccnc1)CC(N)=O` displayed an MIC90 with Cryptococcus neoformans of 100 µg/mL (≈ 175 µM).
In the data set on Cryptococcus neoformans, `CCCCCCCCCCCCCNCC(=O)N(CCCN)CC(=O)N(CC(N)=O)Cc1cccs1` registered an MIC90 of 3.13 µg/mL (≈ 5.98 µM). In data set [1], the CC50 at 72 h is 47.3 µg/mL (≈ 90.3 µM). For the same molecule, the selectivity ratio in data set [2] is 15.
